In ChEMBL document CHEMBL1150264, “Design and microwave-assisted synthesis of novel macrocyclic peptides active at melanocortin receptors: discovery of potent and selective hMC5R receptor antagonists” (J Med Chem, 2008):
The source made the active and inactive calls. No cut-off for these calls is given here.

Assays:
[1] = target: T1, Melanocortin receptor 5 (Homo sapiens, UniProt P33032); experiment: Displacement of [125I]-[Nle4, D-Phe7]alpha-MSH from human melanocortin 5 receptor expressed in HEK293 cells; type: cell-based
Method in brief: (§1)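 Whole HEK293 cells stably expressing each hMCR, seeded 48 h before assay (50000 cells/well), washed in MEM with 25 mM bicarbonate. Cells incubated 40 min at 37 °C with unlabeled peptide plus [125I]-NDP-α-MSH (33.06 pM, 20000 cpm/well) in MEM, 25 mM HEPES pH 7.4, 0.2% BSA, 1 mM 1,10-phenanthroline, leupeptin, bacitracin. Cells washed, lysed with NaOH/Triton X-100, and gamma-counted. IC50 by nonlinear fit, two experiments in triplicate […].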

[2] = target: T2, Melanocortin receptor 4 (Homo sapiens, UniProt P32245); experiment: Agonist activity at human melanocortin 4 receptor expressed in HEK293 cells assessed as cAMP accumulation at 10 uM; type: functional, cell-based
Method in brief: (§2)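 cAMP accumulation assay in stably transfected HEK293 cells: 0.5 mM IBMX preincubation, 3 min ligand exposure at 37 °C, [3H]cAMP/PKA binding read-out against a standard curve. The cAMP produced at 10 μM ligand is expressed as percent of that produced by 10 μM MT-II (% max effect).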

[3] = target: T3, Melanocortin receptor 3 (Homo sapiens, UniProt P41968); experiment: Agonist activity at human melanocortin 3 receptor expressed in HEK293 cells assessed as cAMP accumulation at 10 uM realtive to MT2; type: functional, cell-based; method in brief: as §2
[4] = target: T4, Melanocyte-stimulating hormone receptor (Homo sapiens, UniProt Q01726); experiment: Agonist activity at human melanocortin 1 receptor expressed in HEK293 cells assessed as cAMP accumulation at 10 uM realtive to MT2; type: functional, cell-based; method in brief: as §2
Target sequence in this assay (Q01726 whole entry, looked up): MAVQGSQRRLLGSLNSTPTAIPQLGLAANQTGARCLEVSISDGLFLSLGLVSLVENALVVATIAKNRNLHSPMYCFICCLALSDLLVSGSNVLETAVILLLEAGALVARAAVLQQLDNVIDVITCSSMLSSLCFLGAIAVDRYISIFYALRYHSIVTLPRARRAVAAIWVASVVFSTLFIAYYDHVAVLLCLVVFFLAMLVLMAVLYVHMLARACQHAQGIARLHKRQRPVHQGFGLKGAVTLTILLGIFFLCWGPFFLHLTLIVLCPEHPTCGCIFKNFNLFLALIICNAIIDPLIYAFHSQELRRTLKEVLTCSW

[5] = target: T4, Melanocyte-stimulating hormone receptor; experiment: Agonist activity at human melanocortin 1 receptor expressed in HEK293 cells assessed as cAMP accumulation; type: functional, cell-based
Method in brief: (§3)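 Stably transfected HEK293 cells seeded 48 h before assay (50000 cells/well), rinsed, preincubated 1 min at 37 °C in Earle's balanced salt solution with 0.5 mM IBMX, then given peptide at varying concentrations for 3 min at 37 °C. Stopped with ice-cold Tris/EDTA and boiling 7 min. cAMP measured by [3H]cAMP competition for PKA against a standard curve. EC50 by nonlinear least-squares fit, mean of two experiments in triplicate.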
Target sequence in this assay (Q01726 whole entry): as the sequence (Q01726 whole entry, looked up) above

[6] = target: T2, Melanocortin receptor 4; experiment: Agonist activity at human melanocortin 4 receptor expressed in HEK293 cells assessed as cAMP accumulation at 10 uM realtive to MT2; type: functional, cell-based; method in brief: as §2
[7] = target: T2, Melanocortin receptor 4; experiment: Displacement of [125I]-[Nle4, D-Phe7]alpha-MSH from human melanocortin 4 receptor expressed in HEK293 cells at 10 uM; type: cell-based
[8] = target: T1, Melanocortin receptor 5; experiment: Agonist activity at human melanocortin 5 receptor expressed in HEK293 cells assessed as cAMP accumulation at 10 uM realtive to MT2; type: functional, cell-based; method in brief: as §2
[9] = target: T3, Melanocortin receptor 3; experiment: Displacement of [125I]-[Nle4, D-Phe7]alpha-MSH from human melanocortin 3 receptor expressed in HEK293 cells; type: cell-based; method in brief: as §1
[10] = target: T4, Melanocyte-stimulating hormone receptor; experiment: Displacement of [125I]-[Nle4, D-Phe7]alpha-MSH from human melanocortin 1 receptor expressed in HEK293 cells; type: cell-based; method in brief: as §1
Target sequence in this assay (Q01726 whole entry): as the sequence (Q01726 whole entry, looked up) above

[11] = target: T1, Melanocortin receptor 5; experiment: Agonist activity at human melanocortin 5 receptor expressed in HEK293 cells assessed as cAMP accumulation at 10 uM; type: functional, cell-based; method in brief: as §2
[12] = target: T3, Melanocortin receptor 3; experiment: Agonist activity at human melanocortin 3 receptor expressed in HEK293 cells assessed as cAMP accumulation; type: functional, cell-based; method in brief: as §3
[13] = target: T3, Melanocortin receptor 3; experiment: Displacement of [125I]-[Nle4, D-Phe7]alpha-MSH from human melanocortin 3 receptor expressed in HEK293 cells at 10 uM; type: cell-based
[14] = target: T2, Melanocortin receptor 4; experiment: Displacement of [125I]-[Nle4, D-Phe7]alpha-MSH from human melanocortin 4 receptor expressed in HEK293 cells; type: cell-based; method in brief: as §1
[15] = target: T4, Melanocyte-stimulating hormone receptor; experiment: Agonist activity at human melanocortin 1 receptor expressed in HEK293 cells assessed as cAMP accumulation at 10 uM; type: functional, cell-based; method in brief: as §2
Target sequence in this assay (Q01726 whole entry, looked up): as above

[16] = target: T1, Melanocortin receptor 5; experiment: Antagonist activity at human melanocortin 5 receptor expressed in HEK293 cells; type: functional, cell-based
Method in brief: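 Antagonism at hMC5R in the HEK293 cAMP assay (IBMX, 3 min at 37 °C, [3H]cAMP/PKA read-out). Four antagonist doses spanning 10−10 to 10−6 M were tested against MT-II agonist dose-response curves. pA2 derived by Schild analysis.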

[17] = target: T2, Melanocortin receptor 4; experiment: Agonist activity at human melanocortin 4 receptor expressed in HEK293 cells assessed as cAMP accumulation; type: functional, cell-based; method in brief: as §3
[18] = target: T1, Melanocortin receptor 5; experiment: Agonist activity at human melanocortin 5 receptor expressed in HEK293 cells assessed as cAMP accumulation; type: functional, cell-based; method in brief: as §3
[19] = target: T3, Melanocortin receptor 3; experiment: Agonist activity at human melanocortin 3 receptor expressed in HEK293 cells assessed as cAMP accumulation at 10 uM; type: functional, cell-based; method in brief: as §2

T2 sequence (P32245 whole entry): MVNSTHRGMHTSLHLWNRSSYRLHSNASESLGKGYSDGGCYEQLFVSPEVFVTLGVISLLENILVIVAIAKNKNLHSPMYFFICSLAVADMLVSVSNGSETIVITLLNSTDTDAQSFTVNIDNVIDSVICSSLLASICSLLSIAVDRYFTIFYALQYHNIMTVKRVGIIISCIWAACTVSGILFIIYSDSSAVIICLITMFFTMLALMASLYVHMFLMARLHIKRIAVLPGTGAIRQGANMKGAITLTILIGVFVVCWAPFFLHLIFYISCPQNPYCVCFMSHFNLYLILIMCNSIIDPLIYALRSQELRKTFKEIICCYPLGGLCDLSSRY
T1 sequence (P33032 whole entry): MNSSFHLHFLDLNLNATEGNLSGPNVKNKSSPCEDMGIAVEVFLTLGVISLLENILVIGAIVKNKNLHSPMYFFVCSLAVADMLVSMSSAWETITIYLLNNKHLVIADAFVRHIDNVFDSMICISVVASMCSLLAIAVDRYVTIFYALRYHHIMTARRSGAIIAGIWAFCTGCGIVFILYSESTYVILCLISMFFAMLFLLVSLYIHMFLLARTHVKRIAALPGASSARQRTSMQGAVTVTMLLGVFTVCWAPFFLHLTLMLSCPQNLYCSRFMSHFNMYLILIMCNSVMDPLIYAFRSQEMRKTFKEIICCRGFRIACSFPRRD
T3 sequence (P41968 whole entry): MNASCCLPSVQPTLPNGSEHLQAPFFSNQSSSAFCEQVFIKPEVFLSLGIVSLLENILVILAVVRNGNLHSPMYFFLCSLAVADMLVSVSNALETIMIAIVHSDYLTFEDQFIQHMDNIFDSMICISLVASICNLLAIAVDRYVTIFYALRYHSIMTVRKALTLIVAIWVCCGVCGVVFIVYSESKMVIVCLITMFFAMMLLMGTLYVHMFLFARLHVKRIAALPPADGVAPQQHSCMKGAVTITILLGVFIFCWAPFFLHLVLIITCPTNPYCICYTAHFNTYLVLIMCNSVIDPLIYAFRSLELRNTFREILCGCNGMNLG

| IC50 [1] [µM] | Activity [2] | Activity [3] [%] | Activity [4] [%] | EC50 [5] [µM] | Activity [6] [%] | Activity [8] [%] | IC50 [9] [µM] | IC50 [10] [µM] | Activity [11] | EC50 [12] [µM] | IC50 [14] [µM] | SMILES | further results |
| --- | --- | --- | --- | --- | --- | --- | --- | --- | --- | --- | --- | --- | --- |
| 0.56 | inactive | 40 | 52 | > 1 | 0 | 0 | – | > 1 | inactive | > 5 | – | N=C(N)NCCC[C@@H]1NC(=O)[C@@H](Cc2ccccc2)NC(=O)C2(Cc3ccccc3C2)NC(=O)c2cc([N+](=O)[O-])ccc2SC[C@@H](C(N)=O)NC(=O)[C@H](Cc2c[nH]c3ccccc23)NC1=O | Activity [13]: inactive; Activity [7]: inactive |
| 0.19 | – | – | – | 0.002 | – | – | 0.04 | 0.0037 | – | 0.002 | 0.047 | NC(=O)[C@@H]1CSc2ccc([N+](=O)[O-])cc2C(=O)N[C@@H](Cc2cnc[nH]2)C(=O)N[C@H](Cc2ccccc2)C(=O)N[C@@H](CCCN=C(N)N)C(=O)N[C@@H](Cc2c[nH]c3ccccc23)C(=O)N1 | EC50 [17]: 0.037 µM; EC50 [18]: 0.044 µM |
| 0.34 | – | – | – | 0.071 | – | – | 0.61 | 0.18 | – | 0.056 | > 1 | NC(=O)[C@@H]1CSc2ccc([N+](=O)[O-])cc2C(=O)N[C@@H](Cc2cnc[nH]2)C(=O)N[C@H](Cc2ccccc2)C(=O)N[C@@H](CCCN=C(N)N)C(=O)N[C@@H](Cc2ccc3ccccc3c2)C(=O)N1 | – |
| > 2 | inactive | 0 | 105 | 0.1 | 1 | 0 | – | 1 | inactive | – | > 1 | N=C(N)NCCC[C@@H]1NC(=O)[C@@H](Cc2ccccc2)NC(=O)[C@H](Cc2cnc[nH]2)NC(=O)c2cc([N+](=O)[O-])ccc2SC[C@@H](C(N)=O)NC(=O)[C@@H](Cc2c[nH]c3ccccc23)NC1=O | Activity [13]: inactive; Activity [19]: inactive |

The remaining lines, values behind:

| SMILES | IC50 [1] [µM] | Activity [2] | Activity [3] [%] | Activity [4] [%] | EC50 [5] [µM] | Activity [6] [%] | Activity [8] [%] | IC50 [9] [µM] | IC50 [10] [µM] | Activity [11] | EC50 [12] [µM] | IC50 [14] [µM] | further results |
| --- | --- | --- | --- | --- | --- | --- | --- | --- | --- | --- | --- | --- | --- |
| N=C(N)NCCC[C@@H]1NC(=O)[C@@H](Cc2ccccc2)NC(=O)[C@H](CC2CCCCC2)NC(=O)c2cc([N+](=O)[O-])ccc2SC[C@@H](C(N)=O)NC(=O)[C@H](Cc2c[nH]c3ccccc23)NC1=O | 0.038 | inactive | > 100 | 92 | 0.81 | 0 | 0 | > 1 | > 2 | inactive | > 4 | – | Activity [7]: inactive |
| NC(=O)[C@@H]1CSc2ccc([N+](=O)[O-])cc2C(=O)N[C@@H](Cc2cnc[nH]2)C(=O)N[C@@H](Cc2ccc3ccccc3c2)C(=O)N[C@@H](CCCN=C(N)N)C(=O)N[C@@H](Cc2c[nH]c3ccccc23)C(=O)N1 | – | – | – | – | – | – | – | – | – | – | – | – | IC50 ([1]; hek293): 0.13 µM; IC50 ([14]; hek293): > 5 µM; IC50 ([9]; hek293): > 1 µM; IC50 ([10]; hek293): > 2 µM; EC50 ([12]; hek293): 0.05 µM |
| N=C(N)NCCC[C@@H]1NC(=O)[C@H](Cc2ccc3ccccc3c2)NC(=O)[C@H](Cc2cnc[nH]2)NC(=O)c2cc([N+](=O)[O-])ccc2SC[C@@H](C(N)=O)NC(=O)[C@H](Cc2c[nH]c3ccccc23)NC1=O | – | inactive | 21 | 0 | – | 0 | 0 | – | – | inactive | – | – | Activity [15]: inactive; pA2 [16]: 8.3 |
| N=C(N)NCCC[C@@H]1NC(=O)[C@@H](Cc2ccccc2)NC(=O)[C@@H]2CCCN2C(=O)c2cc([N+](=O)[O-])ccc2SC[C@@H](C(N)=O)NC(=O)[C@H](Cc2c[nH]c3ccccc23)NC1=O | 0.058 | inactive | > 100 | 0 | – | 0 | 0 | 0.38 | > 1 | inactive | > 1 | > 1 | Activity [15]: inactive |
